One block for each molecule: values may come before it. The source made the active and inactive calls.
Legend:
Histamine H3 receptor [1] = molecular target: T1, Histamine H3 receptor (Homo sapiens, UniProt Q9Y5N1); test: Displacement of [3H]NAMH from human histamine H3 receptor expressed in CHO cells; format: cell-based
Outline: (§1)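 Radioligand displacement of [³H]NAMH from membranes isolated from CHO cells transfected with cloned human H₃ or rat H₃ receptors.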

Histamine H3 receptor [2] = molecular target: Histamine H3 receptor (Rattus norvegicus, UniProt Q9QYN8); test: Displacement of [3H]NAMH from rat histamine H3 receptor expressed in CHO cells; format: cell-based; outline: as §1
Histamine H3 receptor (Rattus norvegicus, UniProt Q9QYN8), sequence (Q9QYN8 whole entry): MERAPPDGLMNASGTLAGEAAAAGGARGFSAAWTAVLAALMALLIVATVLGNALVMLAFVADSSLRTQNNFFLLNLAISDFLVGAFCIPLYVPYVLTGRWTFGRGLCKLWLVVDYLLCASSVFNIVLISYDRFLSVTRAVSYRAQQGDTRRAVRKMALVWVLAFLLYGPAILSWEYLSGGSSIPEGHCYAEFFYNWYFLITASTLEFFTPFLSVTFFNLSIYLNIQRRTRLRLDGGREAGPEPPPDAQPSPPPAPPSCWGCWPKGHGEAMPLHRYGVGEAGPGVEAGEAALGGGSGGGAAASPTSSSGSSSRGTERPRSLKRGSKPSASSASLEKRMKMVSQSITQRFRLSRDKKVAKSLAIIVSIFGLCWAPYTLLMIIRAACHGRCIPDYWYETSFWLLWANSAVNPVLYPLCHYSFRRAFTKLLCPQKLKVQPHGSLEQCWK

[3] = molecular target: Sodium-dependent dopamine transporter (Homo sapiens) (UniProt Q01959); test: Inhibition of DAT at 10 uM
Sodium-dependent dopamine transporter (Homo sapiens), sequence (Q01959 whole entry): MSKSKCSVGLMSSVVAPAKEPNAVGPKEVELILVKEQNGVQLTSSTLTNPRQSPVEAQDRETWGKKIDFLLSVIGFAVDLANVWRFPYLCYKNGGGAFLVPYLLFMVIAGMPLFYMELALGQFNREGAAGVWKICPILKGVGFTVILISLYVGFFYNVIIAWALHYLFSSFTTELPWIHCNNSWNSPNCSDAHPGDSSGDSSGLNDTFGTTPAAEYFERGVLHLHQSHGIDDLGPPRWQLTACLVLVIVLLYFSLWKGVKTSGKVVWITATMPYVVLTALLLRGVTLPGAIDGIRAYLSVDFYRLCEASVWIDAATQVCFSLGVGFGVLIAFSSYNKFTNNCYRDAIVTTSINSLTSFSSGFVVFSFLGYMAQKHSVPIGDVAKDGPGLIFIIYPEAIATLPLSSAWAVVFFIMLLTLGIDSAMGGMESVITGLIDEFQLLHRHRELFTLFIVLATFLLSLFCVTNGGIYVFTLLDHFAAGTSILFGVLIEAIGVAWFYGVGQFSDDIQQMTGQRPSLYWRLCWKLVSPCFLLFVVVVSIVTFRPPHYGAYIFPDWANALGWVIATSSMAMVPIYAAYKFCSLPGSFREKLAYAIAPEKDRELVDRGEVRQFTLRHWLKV

[4] = Oral bioavailability in rat at 5 mg/kg; format: ADME, organism-based; conditions: in vivo
Outline: (§2)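 Rat PK: iv dose with vehicle 3% DMSO, 30% solutol, 67% phosphate buffered saline. Oral 5 mg/kg dose with vehicle 50% Tween 80, 40% propylene carbonate, 10% propylene glycol.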

Rattus norvegicus [5] = test: Effect on sleep-awake cycle in EEG/EMG rat model assessed as wake promotion time at 1 mg/kg, ip after 4 hrs (reference value: 80 +/- 5 mins); format: functional; conditions: route intraperitoneal
Outline: (§3)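 Rats surgically implanted for chronic EEG and EMG recording. Wake, slow-wave sleep and REM sleep scored by standard criteria. Doses spanned […]–30 mg/kg ip, given during the normal quiet (lights-on) period, with a vehicle group as control. Cumulative wake time taken as AUC over time after dosing. Statistics by ANOVA.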

Rattus norvegicus [6] = test: Effect on sleep-awake cycle in EEG/EMG rat model assessed as awake time at 30 mg/kg, ip after 4 hrs relative to control; format: functional; conditions: route intraperitoneal; outline: as §3
Rattus norvegicus [7] = test: Effect on sleep-awake cycle in EEG/EMG rat model assessed as maximal cumulative wake surplus time at 30 mg/kg, ip after 7 hrs relative to control; format: functional; conditions: route intraperitoneal; outline: as §3
Homo sapiens [8] = organism: Homo sapiens; test: Selectivity for human histamine H3 receptor over human histamine H2 receptor
Outline: (§4)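 The hH3 side comes from displacement of [³H]NAMH binding in membranes from CHO cells transfected with cloned human H3 receptor. Human H1, H2 and H4 receptors were tested in an outsourced receptor selectivity profiling screen (LeadProfiler/Spectrum). The value is the fold-selectivity of hH3 over each subtype.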

[9] = Drug uptake in rat brain at 5 mg/kg, po measured after 6 hrs; format: ADME, organism-based; set-up: dose 5 mg/kg, route oral; conditions: read-out: Drug uptake
Outline: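 Rats given 5 mg/kg po in 50% Tween 80, 40% propylene carbonate, 10% propylene glycol. Brain concentration determined 6 h after dosing.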

Cytochrome P450 2C9 = Cytochrome P450 2C9 (Homo sapiens, UniProt P11712); test: Inhibition of CYP2C9; format: ADME
Cytochrome P450 2C9, sequence (P11712 whole entry): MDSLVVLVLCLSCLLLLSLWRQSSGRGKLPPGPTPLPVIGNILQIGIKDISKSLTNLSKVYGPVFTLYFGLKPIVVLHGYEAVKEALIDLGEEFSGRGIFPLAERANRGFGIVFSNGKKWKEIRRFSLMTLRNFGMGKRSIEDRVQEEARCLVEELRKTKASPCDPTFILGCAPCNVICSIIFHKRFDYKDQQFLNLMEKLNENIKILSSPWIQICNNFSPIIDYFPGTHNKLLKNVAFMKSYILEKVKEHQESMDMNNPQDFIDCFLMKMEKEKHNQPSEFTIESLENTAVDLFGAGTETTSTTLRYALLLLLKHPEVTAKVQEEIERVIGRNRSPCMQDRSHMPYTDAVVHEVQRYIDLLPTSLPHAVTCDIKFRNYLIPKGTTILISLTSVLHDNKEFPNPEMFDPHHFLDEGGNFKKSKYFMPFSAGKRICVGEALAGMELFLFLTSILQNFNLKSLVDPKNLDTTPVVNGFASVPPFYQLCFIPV

Homo sapiens [10] = organism: Homo sapiens; test: Selectivity for human histamine H3 receptor over human histamine H1 receptor; outline: as §4
Rattus norvegicus [11] = test: Effect on sleep-awake cycle in EEG/EMG rat model assessed as wake promotion at 0.1 to 1 mg/kg, ip after 4 hrs relative to control; format: functional; conditions: dose mg/kg 0.1-1; route intraperitoneal; outline: as §3
Rattus norvegicus [12] = test: Effect on sleep-awake cycle in EEG/EMG rat model assessed as wake promotion time at 0.1 mg/kg, ip after 4 hrs (reference value: 80 +/- 5 mins); format: functional; conditions: route intraperitoneal; outline: as §3
Rattus norvegicus [13] = test: Effect on sleep-awake cycle in ip dosed EEG/EMG rat model assessed as wake promotion after 4 hrs; format: functional, organism-based; outline: as §3
Histamine H3 receptor [14] = molecular target: T1, Histamine H3 receptor; test: Inverse agonist activity at human histamine H3 receptor assessed as inhibition of R-alpha-methylhistamine-induced [35S]GTPgammaS binding; format: functional
Rattus norvegicus [15] = test: Effect on sleep-awake cycle in EEG/EMG rat model assessed as wake promotion time at 0.3 mg/kg, ip after 4 hrs (reference value: 80 +/- 5 mins); format: functional; conditions: route intraperitoneal; outline: as §3
[16] = Apparent permeability across human Caco2 cells; format: ADME, cell-based; conditions: Caco-2
[17] = Half life in rat liver microsomes; format: ADME, Microsome
[18] = Half life in human liver microsomes; format: ADME, Microsome
[19] = Plasma protein binding in rat; format: ADME, cell-free; conditions: read-out: PPB
Cytochrome P450 2C19 = Cytochrome P450 2C19 (Homo sapiens, UniProt P33261); test: Inhibition of CYP2C19; format: ADME
Cytochrome P450 2C19, sequence (P33261 whole entry): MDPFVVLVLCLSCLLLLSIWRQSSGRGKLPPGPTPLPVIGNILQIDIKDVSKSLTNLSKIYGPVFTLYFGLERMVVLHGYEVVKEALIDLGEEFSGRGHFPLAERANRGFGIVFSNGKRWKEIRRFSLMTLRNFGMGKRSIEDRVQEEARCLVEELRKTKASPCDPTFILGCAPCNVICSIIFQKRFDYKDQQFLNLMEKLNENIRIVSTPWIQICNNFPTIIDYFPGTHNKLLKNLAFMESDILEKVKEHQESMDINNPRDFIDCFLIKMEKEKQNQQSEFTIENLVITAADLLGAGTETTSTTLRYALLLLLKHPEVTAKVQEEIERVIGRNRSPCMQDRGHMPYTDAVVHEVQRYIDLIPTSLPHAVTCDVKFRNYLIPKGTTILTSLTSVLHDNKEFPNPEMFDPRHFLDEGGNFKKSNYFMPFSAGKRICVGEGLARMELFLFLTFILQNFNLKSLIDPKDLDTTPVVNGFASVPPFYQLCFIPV

[20] = Half life in rat at 1 mg/kg, iv; format: ADME, organism-based; set-up: dose 1 mg/kg, route intravenous; conditions: in vivo; outline: as §2
Homo sapiens [21] = organism: Homo sapiens; test: Selectivity for human histamine H3 receptor over human histamine H4 receptor; outline: as §4
Rattus norvegicus [22] = test: Effect on sleep-awake cycle in EEG/EMG rat model assessed as wake promotion time at 10 mg/kg, ip after 4 hrs relative to control; format: functional; conditions: route intraperitoneal; outline: as §3
[23] = Ratio drug uptake in brain to plasma of rat at 10 mg/kg, ip measured after 6 hrs; format: ADME, organism-based; set-up: dose 10 mg/kg, route intraperitoneal; conditions: read-out: BPR
[24] = Plasma protein binding in dog; format: ADME, cell-free, Canis lupus familiaris; conditions: read-out: PPB
[25] = Plasma protein binding in human; format: ADME, cell-free; conditions: read-out: PPB
Rattus norvegicus [26] = test: Inhibition of RAMH-induced dipsogenia in ip dosed rat; format: functional
[27] = Half life in monkey liver microsomes; format: ADME, Macaca mulatta, Microsome; conditions: rhesus monkey
Rattus norvegicus [28] = test: Effect on sleep-awake cycle in EEG/EMG rat model assessed as wake surplus at 30 mg/kg, ip up to 22 hrs; format: functional, organism-based; set-up: dose 30 mg/kg; outline: as §3
[29] = Half life in dog liver microsomes; format: ADME, Canis lupus familiaris, Microsome
[30] = Clearance in rat at 1 mg/kg, iv; format: ADME, organism-based; set-up: dose 1 mg/kg, route intravenous; conditions: in vivo; outline: as §2
Cytochrome P450 1A2 = molecular target: T2, Cytochrome P450 1A2 (Homo sapiens, UniProt P05177); test: Inhibition of CYP1A2; format: ADME
T2 sequence (P05177 whole entry): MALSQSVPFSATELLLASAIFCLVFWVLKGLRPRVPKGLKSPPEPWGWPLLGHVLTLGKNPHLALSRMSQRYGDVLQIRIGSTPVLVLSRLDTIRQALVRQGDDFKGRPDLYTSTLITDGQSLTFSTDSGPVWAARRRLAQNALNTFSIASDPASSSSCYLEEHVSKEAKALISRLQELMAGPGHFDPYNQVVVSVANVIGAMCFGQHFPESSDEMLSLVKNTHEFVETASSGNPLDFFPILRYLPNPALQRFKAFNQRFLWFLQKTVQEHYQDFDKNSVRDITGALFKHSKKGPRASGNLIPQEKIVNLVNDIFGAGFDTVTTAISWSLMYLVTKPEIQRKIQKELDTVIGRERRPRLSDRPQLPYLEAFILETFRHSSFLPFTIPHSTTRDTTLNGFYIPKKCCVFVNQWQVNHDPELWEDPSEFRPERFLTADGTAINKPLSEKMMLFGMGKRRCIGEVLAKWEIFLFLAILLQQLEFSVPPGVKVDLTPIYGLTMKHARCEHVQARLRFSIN

[31] = molecular target: Voltage-gated inwardly rectifying potassium channel KCNH2 (Homo sapiens, UniProt Q12809); test: Inhibition of human Erg by patch clamp assay
Voltage-gated inwardly rectifying potassium channel KCNH2, sequence (Q12809 whole entry): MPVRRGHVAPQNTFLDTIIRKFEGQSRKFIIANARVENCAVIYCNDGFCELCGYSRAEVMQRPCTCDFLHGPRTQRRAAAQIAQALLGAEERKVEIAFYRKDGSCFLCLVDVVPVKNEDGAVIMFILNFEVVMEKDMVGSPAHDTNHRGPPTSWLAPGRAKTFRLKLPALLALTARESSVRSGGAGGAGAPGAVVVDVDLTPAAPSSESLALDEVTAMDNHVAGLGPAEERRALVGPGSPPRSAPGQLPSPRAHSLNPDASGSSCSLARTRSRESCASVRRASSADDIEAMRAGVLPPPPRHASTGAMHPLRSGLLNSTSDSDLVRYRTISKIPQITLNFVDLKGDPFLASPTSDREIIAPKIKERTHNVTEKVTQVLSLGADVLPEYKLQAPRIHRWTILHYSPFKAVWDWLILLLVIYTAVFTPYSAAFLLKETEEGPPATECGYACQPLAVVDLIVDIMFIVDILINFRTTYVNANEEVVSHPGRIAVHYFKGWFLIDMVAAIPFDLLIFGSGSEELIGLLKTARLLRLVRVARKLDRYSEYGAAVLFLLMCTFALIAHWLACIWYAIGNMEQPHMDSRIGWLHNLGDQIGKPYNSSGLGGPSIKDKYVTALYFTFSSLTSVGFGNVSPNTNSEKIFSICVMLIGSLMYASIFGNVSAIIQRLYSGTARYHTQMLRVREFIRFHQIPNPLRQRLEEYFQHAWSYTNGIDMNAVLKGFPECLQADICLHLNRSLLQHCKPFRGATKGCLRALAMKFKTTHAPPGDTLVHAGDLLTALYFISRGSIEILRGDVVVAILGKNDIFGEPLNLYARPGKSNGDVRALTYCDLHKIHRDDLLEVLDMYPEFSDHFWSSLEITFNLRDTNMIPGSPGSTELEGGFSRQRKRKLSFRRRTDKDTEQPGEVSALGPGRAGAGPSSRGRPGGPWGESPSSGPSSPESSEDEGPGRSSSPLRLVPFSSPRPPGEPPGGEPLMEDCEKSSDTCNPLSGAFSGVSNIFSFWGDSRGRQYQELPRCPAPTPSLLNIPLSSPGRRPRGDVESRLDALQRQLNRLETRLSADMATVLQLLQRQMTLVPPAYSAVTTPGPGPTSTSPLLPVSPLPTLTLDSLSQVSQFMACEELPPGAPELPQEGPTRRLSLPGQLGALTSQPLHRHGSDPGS

[32] = Cmax in rat at 5 mg/kg, po; format: ADME, organism-based; set-up: dose 5 mg/kg, route oral; conditions: in vivo
Rattus norvegicus [33] = test: Effect on sleep-awake cycle in EEG/EMG rat model assessed as sleep rebound at 0.1 to 30 mg/kg, ip; format: functional, organism-based; outline: as §3
[34] = Volume of distribution in rat at 1 mg/kg, iv; format: ADME, organism-based; set-up: dose 1 mg/kg, route intravenous; conditions: in vivo; outline: as §2
Rattus norvegicus [35] = test: Effect on sleep-awake cycle in EEG/EMG rat model assessed as wake promotion time at 30 mg/kg, ip after 4 hrs relative to control; format: functional; conditions: route intraperitoneal; outline: as §3
Rattus norvegicus [36] = test: Effect on sleep-awake cycle in EEG/EMG rat model assessed as awake time at 10 mg/kg, ip after 4 hrs relative to control; format: functional; conditions: route intraperitoneal; outline: as §3
Rattus norvegicus [37] = test: Effect on sleep-awake cycle in EEG/EMG rat model assessed as wake promotion at 10 mg/kg, ip after 2 hrs; format: functional; conditions: route intraperitoneal; outline: as §3
Cytochrome P450 3A4 = Cytochrome P450 3A4 (Homo sapiens, UniProt P08684); test: Inhibition of CYP3A4; format: ADME
Cytochrome P450 3A4, sequence (P08684 whole entry): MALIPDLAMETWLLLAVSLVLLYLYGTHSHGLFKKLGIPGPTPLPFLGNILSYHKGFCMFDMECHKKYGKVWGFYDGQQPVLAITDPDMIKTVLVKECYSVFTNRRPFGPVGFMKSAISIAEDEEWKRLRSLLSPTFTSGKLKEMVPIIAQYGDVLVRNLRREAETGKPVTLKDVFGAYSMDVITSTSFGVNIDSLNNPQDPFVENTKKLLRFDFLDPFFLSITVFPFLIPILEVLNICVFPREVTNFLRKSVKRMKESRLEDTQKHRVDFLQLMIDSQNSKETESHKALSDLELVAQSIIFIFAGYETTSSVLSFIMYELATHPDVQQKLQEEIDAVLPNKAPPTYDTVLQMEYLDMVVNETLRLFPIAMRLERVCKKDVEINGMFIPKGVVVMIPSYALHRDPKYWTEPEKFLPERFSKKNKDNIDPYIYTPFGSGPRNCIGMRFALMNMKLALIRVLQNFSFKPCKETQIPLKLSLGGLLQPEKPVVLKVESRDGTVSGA

Cytochrome P450 2D6 = Cytochrome P450 2D6 (Homo sapiens, UniProt P10635); test: Inhibition of CYP2D6; format: ADME
Cytochrome P450 2D6, sequence (P10635 whole entry): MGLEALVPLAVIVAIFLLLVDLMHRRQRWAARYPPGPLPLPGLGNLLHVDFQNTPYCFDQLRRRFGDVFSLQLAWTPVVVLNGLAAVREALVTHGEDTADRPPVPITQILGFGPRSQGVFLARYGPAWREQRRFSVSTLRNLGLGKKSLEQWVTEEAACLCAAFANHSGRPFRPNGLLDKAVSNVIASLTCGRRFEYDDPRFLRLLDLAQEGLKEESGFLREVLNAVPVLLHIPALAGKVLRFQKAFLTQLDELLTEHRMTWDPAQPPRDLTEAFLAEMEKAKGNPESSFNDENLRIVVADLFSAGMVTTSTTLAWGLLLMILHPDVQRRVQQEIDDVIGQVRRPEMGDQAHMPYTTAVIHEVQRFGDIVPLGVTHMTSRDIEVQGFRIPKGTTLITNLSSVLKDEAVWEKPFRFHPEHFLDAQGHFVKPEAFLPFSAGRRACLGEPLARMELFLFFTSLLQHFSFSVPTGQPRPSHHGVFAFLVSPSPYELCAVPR

T1 sequence (Q9Y5N1 whole entry): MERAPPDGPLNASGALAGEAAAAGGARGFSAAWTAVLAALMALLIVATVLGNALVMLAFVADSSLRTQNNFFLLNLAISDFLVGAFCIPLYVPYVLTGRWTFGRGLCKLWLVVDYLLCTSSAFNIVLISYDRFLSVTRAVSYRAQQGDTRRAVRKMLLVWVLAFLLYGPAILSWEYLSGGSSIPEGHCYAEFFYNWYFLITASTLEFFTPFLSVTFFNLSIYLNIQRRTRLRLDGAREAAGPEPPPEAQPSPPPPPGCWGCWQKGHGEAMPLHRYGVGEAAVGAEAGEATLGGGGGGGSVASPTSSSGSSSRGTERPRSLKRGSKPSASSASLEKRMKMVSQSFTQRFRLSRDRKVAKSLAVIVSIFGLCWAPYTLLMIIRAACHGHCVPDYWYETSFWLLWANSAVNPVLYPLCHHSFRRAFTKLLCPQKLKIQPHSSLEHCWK

SMILES: CC(C)N1CCC(Oc2ccc(-c3ccc(=O)n(C)n3)cc2)CC1
Ki (Histamine H3 receptor [1]): 9.2 nM | Ki (Histamine H3 receptor [2]): 46 nM

SMILES: Cc1cc(=O)[nH]nc1-c1ccc(OC2CCN(C3CCC3)CC2)cc1
Ki (Histamine H3 receptor [1]): 4.4 nM | Ki (Histamine H3 receptor [2]): 6.3 nM

SMILES: O=c1ccc(-c2ccc(OC3CCN(C4CCCC4)CC3)cc2)n[nH]1
Ki (Histamine H3 receptor [1]): 5.1 nM | Ki (Histamine H3 receptor [2]): 7 nM

SMILES: Cn1nc(-c2ccc(OC3CCN(C4CCC4)CC3)cc2)ccc1=O
Ki (Histamine H3 receptor [1]): 2.4 nM | Ki (Histamine H3 receptor [2]): 3.1 nM

SMILES: Cn1nc(-c2ccc(OC3CCNCC3)cc2)ccc1=O
Ki (Histamine H3 receptor [1]): 695 nM | Ki (Histamine H3 receptor [2]): > 1000 nM

SMILES: O=C1CCC(c2ccc(OC3CCN(C4CCC4)CC3)cc2)=NN1
Ki (Histamine H3 receptor [1]): 3.7 nM | Ki (Histamine H3 receptor [2]): 6.7 nM

Further lines, with some results ahead:

inhibition [3]: 8% | bioavailability [4]: 33% | Selectivity ratio (Homo sapiens [8]): > 1000 | Ki (Histamine H3 receptor [1]): 2.7 nM | concentration at 6 h [9]: 2100 nM | IC50 (Cytochrome P450 2C9): > 30000 nM | Selectivity ratio (Homo sapiens [10]): > 1000 | EC50 (Histamine H3 receptor [14]): 0.8 nM | Papp [16]: 27 ×10⁻⁶ cm/s | half-life [17]: > 40 min | half-life [18]: > 40 min | fraction unbound [19]: 0.5 | IC50 (Cytochrome P450 2C19): > 30000 nM | half-life [20]: 114 min | Selectivity ratio (Homo sapiens [21]): > 1000 | Kp at 6 h [23]: 4 | fraction unbound [24]: 0.5 | fraction unbound [25]: 0.5 | half-life [27]: > 40 min | half-life [29]: > 40 min | clearance [30]: 18 mL/min/kg | IC50 (Cytochrome P450 1A2): > 30000 nM | Cmax [32]: 270 ng/mL | Ki (Histamine H3 receptor [2]): 4.4 nM | Vd [34]: 3.1 L/kg | IC50 (Cytochrome P450 3A4): > 30000 nM | IC50 (Cytochrome P450 2D6): > 30000 nM
SMILES: CC1(C)CC(c2ccc(OC3CCN(C4CCC4)CC3)cc2)=NNC1=O
Time (Rattus norvegicus [5]): 116 min | Activity (Rattus norvegicus [6]): 98% | Time (Rattus norvegicus [7]): 196 min | Activity (Rattus norvegicus [11]): 45% | Time (Rattus norvegicus [12]): 115 min | Activity (Rattus norvegicus [13]): Dose-dependent effect | Time (Rattus norvegicus [15]): 122 min | Activity (Rattus norvegicus [22]): 152% | ED50 (Rattus norvegicus [26]): 0.14 mg/kg | inhibition (Rattus norvegicus [26]): Dose-dependent effect | Activity (Rattus norvegicus [28]): Active | IC50 [31]: 21000 nM | Activity (Rattus norvegicus [33]): inactive | Activity (Rattus norvegicus [35]): 193% | Activity (Rattus norvegicus [36]): 84% | Activity (Rattus norvegicus [37]): 90%

Ki (Histamine H3 receptor [1]): 6.5 nM | Ki (Histamine H3 receptor [2]): 9.4 nM
SMILES: CC(C)n1nc(-c2ccc(OC3CCN(C4CCC4)CC3)nc2)ccc1=O

Ki (Histamine H3 receptor [1]): 1.8 nM | Ki (Histamine H3 receptor [2]): 8.6 nM
SMILES: Cn1nc(-c2ccc(OC3CCN(C4CCC4)CC3)nc2)ccc1=O

Ki (Histamine H3 receptor [1]): 12 nM | Ki (Histamine H3 receptor [2]): 28 nM
SMILES: CC1(C)CC(c2ccc(OC3CCN(C4CCC4)CC3)nc2)=NNC1=O

Ki (Histamine H3 receptor [1]): 5.9 nM | Ki (Histamine H3 receptor [2]): 12 nM
SMILES: Cn1nc(-c2ccc(OC3CCN(C4CCCC4)CC3)nc2)ccc1=O

Source: ChEMBL document CHEMBL1949660 (Bioorg Med Chem Lett, 2012)
